Experimental data as given in ChEMBL document CHEMBL3593206, “SAR Studies of Exosite-Binding Substrate-Selective Inhibitors of A Disintegrin And Metalloprotease 17 (ADAM17) and Application as Selective in Vitro Probes” (J Med Chem, 2015).
pIC50: −log10 of the molar value.

Tests used:
[1] = target: T1, Disintegrin and metalloproteinase domain-containing protein 10 (Homo sapiens, UniProt O14672); experiment: Inhibition of ADAM10 (unknown origin) preincubated for 30 mins followed by substrate addition measured every 30 mins for 2 hrs by fluorescence assay
T1 sequence (O14672 whole entry): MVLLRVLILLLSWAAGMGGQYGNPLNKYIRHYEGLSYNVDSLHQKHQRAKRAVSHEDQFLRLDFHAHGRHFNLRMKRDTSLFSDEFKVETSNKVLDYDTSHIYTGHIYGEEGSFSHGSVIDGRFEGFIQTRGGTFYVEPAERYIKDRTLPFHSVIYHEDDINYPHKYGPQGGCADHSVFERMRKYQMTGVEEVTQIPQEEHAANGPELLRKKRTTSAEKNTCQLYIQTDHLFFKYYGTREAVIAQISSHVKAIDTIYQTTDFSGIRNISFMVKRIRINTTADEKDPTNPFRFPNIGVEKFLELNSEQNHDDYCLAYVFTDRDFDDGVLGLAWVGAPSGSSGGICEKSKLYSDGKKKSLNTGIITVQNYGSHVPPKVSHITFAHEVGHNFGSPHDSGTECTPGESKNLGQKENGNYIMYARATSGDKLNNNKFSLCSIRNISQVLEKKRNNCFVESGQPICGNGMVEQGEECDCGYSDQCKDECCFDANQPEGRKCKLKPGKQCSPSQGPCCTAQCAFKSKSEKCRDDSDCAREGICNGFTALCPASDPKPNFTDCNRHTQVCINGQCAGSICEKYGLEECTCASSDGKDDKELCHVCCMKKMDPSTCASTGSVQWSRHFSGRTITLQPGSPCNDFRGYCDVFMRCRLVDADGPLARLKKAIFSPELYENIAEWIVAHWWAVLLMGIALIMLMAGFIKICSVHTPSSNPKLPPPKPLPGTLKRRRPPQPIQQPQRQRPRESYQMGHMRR
Procedure, shortened: (§1)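 Enzyme at 30 nM (3× solution) in 10 mM Hepes, 0.001% Brij-35, pH 7.5. Inhibitor series of 10 points, 1:3, from 300 μM, preincubated 30 min at RT. Glycosylated substrate added from a 30 μM 3× solution. Fluorescence (ex 360/em 460 nm) read every 30 min for 2 h. Inhibition taken from hydrolysis rates against substrate-only and substrate-plus-enzyme wells.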

[2] = target: Disintegrin and metalloproteinase domain-containing protein 17 (Homo sapiens, UniProt P78536); experiment: Inhibition of ADAM17 (unknown origin) preincubated for 30 mins followed by substrate addition measured every 30 mins for 2 hrs by fluorescence assay; procedure, shortened: as §1
Chain of Disintegrin and metalloproteinase domain-containing protein 17 (P78536 whole entry, the tested form may be a part): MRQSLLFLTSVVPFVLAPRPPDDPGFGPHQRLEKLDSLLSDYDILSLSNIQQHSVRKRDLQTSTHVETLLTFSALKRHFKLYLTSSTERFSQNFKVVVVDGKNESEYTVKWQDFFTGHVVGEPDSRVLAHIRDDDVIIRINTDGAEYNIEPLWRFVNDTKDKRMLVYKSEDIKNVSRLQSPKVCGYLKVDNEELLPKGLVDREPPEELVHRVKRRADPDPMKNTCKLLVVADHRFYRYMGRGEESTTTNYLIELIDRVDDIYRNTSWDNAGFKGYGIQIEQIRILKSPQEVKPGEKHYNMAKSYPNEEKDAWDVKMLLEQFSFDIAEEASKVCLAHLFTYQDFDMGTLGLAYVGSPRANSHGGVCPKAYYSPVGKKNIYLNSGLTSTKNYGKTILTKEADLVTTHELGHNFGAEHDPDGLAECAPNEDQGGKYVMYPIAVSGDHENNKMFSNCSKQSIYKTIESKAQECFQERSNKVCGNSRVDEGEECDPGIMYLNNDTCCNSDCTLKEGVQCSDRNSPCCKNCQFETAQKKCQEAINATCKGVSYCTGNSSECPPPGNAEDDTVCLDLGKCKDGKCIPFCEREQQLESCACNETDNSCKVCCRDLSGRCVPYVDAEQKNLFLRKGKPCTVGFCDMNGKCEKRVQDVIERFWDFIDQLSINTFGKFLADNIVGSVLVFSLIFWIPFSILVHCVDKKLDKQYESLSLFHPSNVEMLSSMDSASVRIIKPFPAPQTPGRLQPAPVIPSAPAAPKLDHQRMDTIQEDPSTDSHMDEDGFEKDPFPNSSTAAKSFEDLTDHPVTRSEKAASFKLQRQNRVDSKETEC

Structure (SMILES) | pIC50 [1] | pIC50 [2]
O=C1NC[C@@H](Cc2ccc3ccccc3c2)N(C[C@@H]2CCCN2C[C@H](Cc2ccc(O)cc2)N2C[C@@H](Cc3ccc(O)cc3)N(CCC34CC5CC(CC(C5)C3)C4)C(=O)C2=O)C1=O | < 4.00 | 4.82
CCC[C@H]1CNC(=O)C(=O)N1C[C@@H]1CCCN1C[C@H](Cc1ccc(O)cc1)N1C[C@H](Cc2ccc(O)cc2)N(CC(CC)c2ccccc2)C(=O)C1=O (stereo partly specified) | < 4.00 | 4.82
CCC[C@H]1CNC(=O)C(=O)N1C[C@@H]1CCCN1C[C@H](Cc1ccc(O)cc1)N1C[C@H](Cc2ccc(O)cc2)N(CC2CCC(C(C)(C)C)CC2)C(=O)C1=O (stereo partly specified) | < 4.00 | 5.00
CCC[C@H]1CNC(=O)C(=O)N1C[C@@H]1CCCN1C[C@H](Cc1ccc(O)cc1)N1C[C@H](Cc2ccc(O)cc2)N(CC2CCCCC2)C(=O)C1=O | < 4.00 | 4.54
CCC[C@H]1CNC(=O)C(=O)N1C[C@@H]1CCCN1C[C@H](Cc1ccc(O)cc1)N1C[C@H](Cc2ccc(O)cc2)N(CC2CCC2)C(=O)C1=O | < 4.00 | 4.03
CCC[C@H]1CNC(=O)C(=O)N1C[C@@H]1CCCN1C[C@H](Cc1ccc(O)cc1)N1C[C@@H](Cc2ccc(O)cc2)N(CCC23CC4CC(CC(C4)C2)C3)C(=O)C1=O | < 4.00 | 5.27
O=C1NC[C@@H](Cc2ccc3ccccc3c2)N(C[C@@H]2CCCN2C[C@H](Cc2ccc(O)cc2)N2C[C@H](Cc3ccc4ccccc4c3)N(CCC34CC5CC(CC(C5)C3)C4)C(=O)C2=O)C1=O | < 4.00 | 5.08
CCC[C@H]1CNC(=O)C(=O)N1C[C@@H]1CCCN1C[C@H](Cc1ccc(O)cc1)N1C[C@H](Cc2ccc(O)cc2)N(CCC23CC4CC(CC(C4)C2)C3)C(=O)C1=O | < 4.00 | 5.23
